Active and inactive are the calls of the source. The calls are words filed in the database; no cut-off is given here.

The target of one series is T1, D-aspartate oxidase (Homo sapiens, UniProt Q99489).
T1 sequence (Q99489 whole entry): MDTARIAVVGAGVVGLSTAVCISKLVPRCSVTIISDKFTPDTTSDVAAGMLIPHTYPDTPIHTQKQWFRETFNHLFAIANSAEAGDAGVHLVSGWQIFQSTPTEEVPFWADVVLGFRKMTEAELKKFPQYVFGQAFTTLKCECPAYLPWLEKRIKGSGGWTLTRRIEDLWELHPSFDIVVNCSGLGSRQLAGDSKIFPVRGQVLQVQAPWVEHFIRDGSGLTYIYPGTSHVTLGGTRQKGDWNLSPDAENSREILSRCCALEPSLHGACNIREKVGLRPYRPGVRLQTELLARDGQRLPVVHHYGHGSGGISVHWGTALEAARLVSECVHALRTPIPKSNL
Kind of series: Inhibition of human recombinant DDO expressed in sf9 insect cells assessed as degradation of D-aspartic acid by fluorescence assay.

A short description of series [1]: Displacement of [3H]glycine from NMDA receptor at 10 uM. For orientation: In a radioligand displacement assay an active substance lowers the binding of a labelled ligand.
A short description of series [2]: Dissociation constant, pKa of the compound. In kind it is physicochemical.
Series [3] is described as follows: Half life in Sprague-Dawley CD rat at 3 mg/kg, po and 1 mg/kg, iv. The format is ADME, organism-based. The settings on record: in vivo.
Series [4] in a line: Oral bioavailability in Sprague-Dawley CD rat at 3 mg/kg. In kind it is ADME, organism-based. The settings on record: in vivo.
The next series has as its system Rattus norvegicus. The series is described as follows: Volume of distribution in Sprague-Dawley CD rat at 3 mg/kg, po and 1 mg/kg, iv. The format is ADME, organism-based. The note with it: in vivo.
The nature of series [5]: Clearance in Sprague-Dawley CD rat plasma at 3 mg/kg, po and 1 mg/kg, iv. In kind it is ADME, organism-based.
The nature of series [6]: Cmax in Sprague-Dawley CD rat at 3 mg/kg, po. The note with it: in vivo. In kind it is ADME, organism-based. Details: dose 3 mg/kg, route oral.
Series [7] in a line: Ratio of drug level in brain to plasma in 129/SVEV mouse at 10 mg/kg, sc after 4 hrs. The note with it: read-out: BPR.
The test system of series [8] is Brain. The series is described as follows: Free drug level in 129/SVEV mouse brain at 10 mg/kg, sc after 4 hrs. The note with it: in vivo.
In the next series the test system is Mus musculus. The series is described as follows: Elevation of D-serine level in 129/SVEV mouse cerebellum at 10 mg/kg, sc after 4 hrs by LC/MS-MS analysis. In kind it is functional, organism-based. Details: dose 10 mg/kg. Put shortly:
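Male rats (1-2 mL/kg) or male mice (10 mL/kg) received compound or vehicle sc in 5% DMSO/5% Cremophor EL/90% saline. At 4 h, cerebella were taken under CO2 anesthesia, homogenized in 3 volumes PBS and extracted with 16 volumes acetonitrile, and the supernatant was dried.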

The target of another series is D-amino-acid oxidase (Rattus norvegicus, UniProt O35078). The series is described as follows: Inhibition of rat recombinant DAAO expressed in sf9 insect cells assessed as degradation of D-serine by fluorescence assay.
Sequence of D-amino-acid oxidase (O35078 whole entry): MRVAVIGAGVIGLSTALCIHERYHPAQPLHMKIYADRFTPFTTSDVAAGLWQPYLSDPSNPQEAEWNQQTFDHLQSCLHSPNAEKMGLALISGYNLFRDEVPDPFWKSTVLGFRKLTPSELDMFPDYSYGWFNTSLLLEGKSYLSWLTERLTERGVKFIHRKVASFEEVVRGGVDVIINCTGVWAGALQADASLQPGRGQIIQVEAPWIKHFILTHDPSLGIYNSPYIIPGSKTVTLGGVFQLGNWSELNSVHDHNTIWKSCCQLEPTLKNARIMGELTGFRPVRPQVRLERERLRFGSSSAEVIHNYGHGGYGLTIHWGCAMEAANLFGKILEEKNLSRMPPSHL
In series [9] the test system is Brain. The series is described as follows: Free drug level in Sprague-Dawley CD rat brain at 56 mg/kg, sc after 4 hrs. In kind it is ADME, organism-based. Details: dose 56 mg/kg, route subcutaneous. The note with it: in vivo.
Series [10] can be described thus: Fraction unbound in Sprague-Dawley CD rat brain at 56 mg/kg, sc after 4 hrs. The format is ADME, organism-based. Details: dose 56 mg/kg, route subcutaneous.
The nature of series [11]: Ratio of drug level in brain to plasma in Sprague-Dawley CD rat at 56 mg/kg, sc after 4 hrs. The format is ADME, organism-based. Details: dose 56 mg/kg, route subcutaneous. The settings on record: read-out: BPR.

Broadly, the IC50 is the concentration that inhibits the measured activity by half. For the compound `O=c1[nH]c2cccnc2cc1O`, the IC50 at D-aspartate oxidase was greater than 50 µM.
With `O=c1[nH]c2ccncc2cc1O`, the IC50 on D-aspartate oxidase was greater than 36 µM.
The inhibition is the percentage by which the read-out fell short of the control. The low end stands for a response near the control, the high end for a response far below the control. In turn, `Cc1cccc2[nH]c(=O)c(O)cc12` had an inhibition in [1] of less than 50%.
As for `O=c1[nH]c2ncccc2cc1O`, on D-aspartate oxidase, the IC50 is greater than 7.64 µM. This compound also returned an inhibition in [1] of less than 50%.
In the case of `O=c1[nH]c2nccnc2cc1O`, the IC50 on D-aspartate oxidase was greater than 50 µM.
For orientation: pKa means the negative logarithm of the acid dissociation constant. Compound `Oc1noc2cc(Cl)ccc12` displayed a pKa in [2] of 4.
One may read the half-life as the time in which the quantity being followed falls by half. As a reminder, the bioavailability is the share of a dose that reaches the circulation, judged against a reference dose that is usually intravenous. Low readings indicate poor availability, high ones good availability. For orientation: Cmax means the maximum level reached in the sampled fluid or tissue. Turning to `O=c1[nH]c2ccc(F)cc2cc1O`, the half-life in series [3] was 54 min. Moreover, the bioavailability in [4] was 44%. Besides, the inhibition in series [1] was less than 50%. The compound also registered a Vd in the series on Rattus norvegicus of 2.3 L/kg. Moreover, the clearance in [5] stood at 72 mL/min/kg. Moreover, in series [6], the concentration peaked (Cmax) at 216 ng/mL.
Regarding `O=c1[nH]c2ncc(F)c(Cl)c2cc1O`, in series [7], the Kp at 4 h came out at 0.1. The Drug uptake in the series with Brain [8] stood at 12 nM. The outcome in the series with Mus musculus was Active.
For `Cc1ccc2cc(O)c(=O)[nH]c2c1`, at D-aspartate oxidase, the IC50 came out at 21.5 µM.
`Cc1cc(C(=O)O)n[nH]1` returned a pKa in series [2] of 4.
As for `Cc1cccc2cc(O)c(=O)[nH]c12`, the IC50 at D-aspartate oxidase amounted to 31.6 µM.
Consider `O=C(O)c1cc2occc2[nH]1`, for which the figures for the IC50 at D-aspartate oxidase and at D-amino-acid oxidase were greater than 19.5 µM and 424 nM, respectively. Also, the pKa in [2] is 4. Besides, the Kp at 4 h in series [7] was 0.8.
As to `O=c1[nH]c2c(Cl)cccc2cc1O`, the IC50 on D-aspartate oxidase is greater than 43.4 µM.
In series [1], `CCc1cccc2[nH]c(=O)c(O)cc12` displayed an inhibition of less than 50%.
As usually defined, the fraction unbound is free concentration divided by total concentration. High values mean weak binding, low ones extensive binding. Compound `O=c1[nH]c2ccccc2cc1O` registered a pKa in [2] of 8.7. Also, the figures for the Drug uptake in the series with Brain [9] and in the series with Brain [8] were 670 nM and 15 nM, respectively. This compound returned a bioavailability in series [4] of 0.9%. The figures for the Kp at 4 h in series [7] and in series [11] were 2 and 0.7, respectively. In series [1], this compound gave an inhibition of 29%. Also, the Vd in the series on Rattus norvegicus turned out to be 10.8 L/kg. The compound further registered a fraction unbound at 4 h in [10] of 0.22. In addition, the clearance in [5] stood at 46 mL/min/kg. Moreover, the Cmax in [6] amounted to 5.5 ng/mL.
Turning to `Cc1c(O)c(=O)[nH]c2ccccc12`, the IC50 at D-aspartate oxidase came to 32.3 µM.
`O=c1[nH]c2c(F)cccc2cc1O` yielded an inhibition in series [1] of less than 50%.
With `O=c1[nH]c2ccc(Cl)cc2cc1O`, the IC50 at D-aspartate oxidase is greater than 50 µM.
Take `CCc1cccc2cc(O)c(=O)[nH]c12`: the IC50 at D-aspartate oxidase was greater than 50 µM.
As to `O=c1[nH]c2cccc(F)c2cc1O`, the IC50 on D-aspartate oxidase was determined as 64 µM. This compound also came in with an inhibition in series [1] of less than 50%.
Turning to `O=c1[nH]c2cc(F)ccc2cc1O`, on D-aspartate oxidase, the IC50 came out at 22.4 µM. The same compound had a half-life in series [3] of 324 min. In addition, the bioavailability in [4] is 38%. Moreover, the inhibition in series [1] is less than 50%. The same compound gave a Vd in the series with Rattus norvegicus of 1.2 L/kg. For the same compound, the clearance in [5] turned out to be 15 mL/min/kg. This compound also returned a Cmax in [6] of 754 ng/mL.
Consider `O=c1[nH]c2cccc(Cl)c2cc1O`, for which the IC50 worked out at 206 µM at D-aspartate oxidase and 40 nM at D-amino-acid oxidase. This compound also gave an inhibition in series [1] of less than 50%.
Turning to `O=c1[nH]c2cnccc2cc1O`, the IC50 on D-aspartate oxidase is greater than 50 µM.

Values taken from ChEMBL document CHEMBL1136932, “Discovery, SAR, and pharmacokinetics of a novel 3-hydroxyquinolin-2(1H)-one series of potent D-amino acid oxidase (DAAO) inhibitors” (J Med Chem, 2009).
